CHRM4 agonist = agonists of human muscarinic M4 receptor (CHRM4) | 360,000 tested, 0.14% active | CHO-K1 hM4/Gqi5, Fluo-8 calcium fluorescence; vehicle 0%, full acetylcholine response 100% | activation, % at 3 µM | P08173;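 active means activation above the run mean over all test wells plus 3 SD, cut at about 32% in these data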;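 further: peak over basal fluorescence ratio per well then scaled between controls; 0% = DMSO wells and 100% = acetylcholine at EC100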
CHRM5 agonist = CHRM5 agonism in calcium assay; P08912; AID 624037; activation, % at 3 µM; CHO-K1 hM5 cells, Fluo-8 calcium fluorescence; 0% DMSO wells, 100% maximal acetylcholine response; 360,000 tested, 0.19% active;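 active means activation above the run's mean over test compounds plus 3 SD, cut at about 23% in these data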;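 further: signal is peak over basal fluorescence ratio across the kinetic read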
M5 antag = antagonists of human muscarinic M5 receptor (CHRM5) | AID 624040 | P08912 | CHO-hM5 cells, Fluo-8 calcium fluorescence, ACh EC80 | inhibition, % at 3 µM | 360,000 tested, 0.59% active;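 active means inhibition above a per-plate cutoff, the mean of that plate's test compounds plus 3 SD, cut at about 27% in these data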;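 further: 0% = acetylcholine EC80 with DMSO and 100% = DMSO without agonist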
CHRM4 antagonist = CHRM4 antagonism in calcium assay | AID 624125 | CHO-hM4 cells, ACh EC80, Fluo-8 calcium fluorescence | P08173 | inhibition, % at 3 µM | 360,000 tested, 0.73% active;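 active means inhibition above its plate's cutoff, the mean inhibition of sample wells plus 3 SD, cut at about 27% in these data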;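 further: 0% = acetylcholine EC80 with DMSO and 100% = DMSO without agonist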
M4 PAM = positive allosteric modulators of human muscarinic M4 receptor. P08173. CHO-K1 hM4/Gqi5, Fluo-8 calcium fluorescence, ACh EC20; 0% = ACh EC20, 100% = maximal ACh. activation, % at 3 µM. 360,000 tested, 0.4% active;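 active means activation above its plate's cutoff, the mean activation of sample wells plus 3 SD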
M5 PAM = potentiates acetylcholine response at human M5 receptor; P08912; CHO-K1 hM5, Fluo-8 calcium, ACh EC20 PAM; 0% = ACh EC20, 100% = ACh EC100; activation, % at 3 µM; 360,000 tested, 0.3% active;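 active means activation above the run cutoff, the mean activation of all test compounds plus 3 SD, cut at about 18% in these data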
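Assay system – human M5 receptor in CHO-K1 cells · Read-out – % activation, ACh-normalized · Technique – Fluo-8 calcium fluorescence · Dosing – single-point, 3 µM nominal · Incubation – Fluo-8 loading 80 min at 37 °C plus 30 min room temperature · Repeats – singlicate, one well per test compound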
* marks the source's active call; other numbers are inactive results. An excerpt weighted towards active compounds, which were near 1.9% of everything screened.

SMILES	CHRM4 agonist	CHRM5 agonist	M5 antag	CHRM4 antagonist	M4 PAM	M5 PAM
COc1ccc(Br)c(Cn2c(C)c(C(=O)NCc3ccc(F)cc3)sc2=O)c1	15	-2	2	-11	-15	-19
O=C(CC[C@H]1O[C@@H](n2ccc(=O)[nH]c2=O)[C@H](O)[C@@H]1O)N1CCN(c2ccccn2)CC1	1	3	-6	-16	21*	7
CS(=O)(=O)NCCNc1ccc(Cl)cc1[N+](=O)[O-]	13	3	9	5	-12	-13
CC(C)(C)C(O)(CC#CCN1CCCC1)c1ccccc1 (stereo not given)	1	-13	34*	22	-22	-33
CN1CCN(NC(=O)C23CC4CC(CC(C4)C2)C3)CC1	1	-2	-10	-8	7	9
O=C1c2ccccc2C(Nc2ccc(Cl)cn2)N1c1ccccn1 (stereo not given)	0	-2	4	-13	18*	-1
CC(=O)c1c(C)[nH]c(C(=O)OCc2ccccc2)c1C	6	1	4	-6	-7	-10
CCCS(=O)(=O)NC(=O)C1(C)CCCN(C(=O)C2(c3ccc(Cl)cc3)CCCC2)C1 (stereo not given)	0	0	-6	-7	10	-1
COC(=O)C1=C(C(=O)OC)[C@@H]2Nc3ccccc3[C@@]23C[C@@H](C(=O)OC)N(C(=O)c2cccs2)C3=N1	0	-2	13	-13	25*	3
O=C(O)C1CCCCC1C(=O)NCc1ccccc1 (stereo not given)	0	0	4	2	-3	-4
CN1OC[C@@H]2CN(C(=O)NC3CCCCC3)[C@H](c3ccc(N4CCCCC4)cc3)C[C@@H]21	0	-4	-12	-6	3	10
Cc1cccc(C)c1-n1nnnc1C(c1ccccc1OC(F)(F)F)N1CCN(C/C=C/c2ccccc2)CC1 (stereo not given)	0	-1	3	-1	-11	-7
COC(=O)c1ccc(CN2CCC(Oc3cccc(C(=O)N4CCOCC4)c3)CC2)cc1	4	-7	67*	61*	-15	-13
COc1ccc2cc(C3CC=C(CO)CN3S(=O)(=O)c3ccccc3[N+](=O)[O-])n(C(=O)OC(C)(C)C)c2c1 (stereo not given)	16	2	23	23	-12	-12
Cc1cc(/C=C2\NC(=S)N(C)C2=O)ccc1N1CCCC1	82*	138*	59*	45*	-25	-23
CCN(CC)S(=O)(=O)c1cccc(NC(=O)Nc2cccc(C(F)(F)F)c2)c1	15	9	34*	11	-15	-16
O=C(COC(=O)c1ccc(Br)o1)Nc1ccc2c(c1)OCCO2	1	2	-3	-10	26*	-1
O=C(N/N=C\c1ccc(Sc2ccccn2)o1)c1cccc(Br)c1	6	0	-1	-8	7	-7
CCCCNc1c(-c2ccc(OC)c(SC(C)CC)c2)nc2ccc(Cl)cn12 (stereo not given)	5	-5	9	5	-4	-8
Cc1cc(/C=N/n2cnnc2)c(C)n1-c1ccc(OCc2ccc(Cl)cc2Cl)cc1	3	-5	37*	47*	-12	-15
COC(=O)c1cnn(-c2ccccc2)c1/C=N/NC(=S)Nc1ccccc1	0	0	-2	-8	1	7
O=C(Nc1ccccn1)c1ccc2ccccc2c1O	2	11	-12	-2	-2	19*
Cc1ccccc1-c1nc(CS(=O)CC(=O)NCc2ccc3c(c2)OCO3)c(C)o1 (stereo not given)	6	-5	26	2	-1	-11
CCN1/C(=C/c2sc(-c3ccccc3C)c[n+]2C)Sc2ccccc21	11	-3	37*	23	-16	-21
Cc1cc(-c2nnc(SCC(=O)Nc3nccs3)o2)no1	-1	7	-15	13	16	20*
CCc1nc2ccc(C(=O)NCCN3CCNC3=O)cn2c1N(C)CCC(C)C	2	-8	17	-14	-2	0

Screens from PubChem BioAssay.
